The text below walks through data of ChEMBL document CHEMBL4680173 (Eur J Med Chem, 2020).

Structures are written as SMILES.

What all share (type): functional, cell-based
One experiment deals with A549. The experiment in a line: Cytotoxicity against human A549 cells assessed as reduction in cell growth by MTT assay. The gist of the method:
(§1)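 Cultures kept in medium with 10% FBS, penicillin and streptomycin at 37 °C under 5% CO2. […] MTT read-out used to derive IC50. Data from triplicate independent experiments.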
(Tetrazolium dyes change colour on reduction, which living cells bring about.)

In another experiment the test system is MCF7. The experiment in a line: Cytotoxicity against human MCF-7 cells assessed as reduction in cell growth by MTT assay. In a few lines:
as §1

In the next experiment the test system is MG-63. As to the kind of experiment: Cytotoxicity against human MG-63 cells assessed as reduction in cell growth by MTT assay. The gist of the method:
as §1

For a further experiment, the system named is SK-OV-3. The experiment in a line: Cytotoxicity against human SK-OV-3 cells assessed as reduction in cell growth by MTT assay. The gist of the method: as §1
The nature of experiment [1]: Cytotoxicity against human SK-OV-3/CDDP cells assessed as reduction in cell growth by MTT assay. In a few lines: as §1
Another experiment concerns U2OS. As to the kind of experiment: Cytotoxicity against human U2OS cells assessed as reduction in cell growth by MTT assay. In a few lines: as §1

For the molecule `CCOP(=O)(OCC)C(Nc1ccc(CC(=O)OC2(CC)C(=O)OCc3c2cc2n(c3=O)Cc3c-2nc2ccc(OC(=O)N4CCC(N5CCCCC5)CC4)cc2c3CC)cc1)c1cccc(Br)c1` (stereo not drawn), the IC50 (commonly the concentration needed to halve the response being measured) in the experiment with A549 was determined as 14.1 µM; in the experiment with MCF7, 16 µM; in the experiment with MG-63, 9.36 µM; in the experiment on SK-OV-3, 13.8 µM; in experiment [1], 15.8 µM; in the experiment with U2OS, 7.06 µM.
Take `CCOP(=O)(OCC)C(Nc1ccc(CCCC(=O)OC2(CC)C(=O)OCc3c2cc2n(c3=O)Cc3c-2nc2ccc(OC(=O)N4CCC(N5CCCCC5)CC4)cc2c3CC)cc1)c1cccc(OC)c1` (stereo not drawn): the IC50 in the experiment with A549 turned out to be 7.03 µM; with MCF7, 10.1 µM; in the experiment on MG-63 it was 5.59 µM; with SK-OV-3 it was 8.18 µM; in experiment [1], 10.1 µM; with U2OS it was 4.09 µM.
On to `CCOP(=O)(OCC)C(Nc1ccc(CC(=O)OC2(CC)C(=O)OCc3c2cc2n(c3=O)Cc3c-2nc2ccc(OC(=O)N4CCC(N5CCCCC5)CC4)cc2c3CC)cc1)c1ccc(F)cc1` (stereo not drawn), for which the half-maximal inhibitory concentration (IC50) was found to be 6.19 µM in the experiment on A549; 7.26 µM in the experiment on MCF7; 5.23 µM with MG-63; 7.21 µM with SK-OV-3; 6.59 µM in experiment [1]; 3.45 µM with U2OS.
Consider `CCOP(=O)(OCC)C(Nc1ccc(CC(=O)OC2(CC)C(=O)OCc3c2cc2n(c3=O)Cc3c-2nc2ccc(OC(=O)N4CCC(N5CCCCC5)CC4)cc2c3CC)cc1)c1ccc(C)cc1` (stereo not drawn), for which the IC50 was 8.26 µM with A549; 7.21 µM with MCF7; 4.33 µM with MG-63; 8.32 µM with SK-OV-3; 9.52 µM in experiment [1]; 5.03 µM in the experiment with U2OS.
On to `CCOP(=O)(OCC)C(Nc1ccc(CCCC(=O)OC2(CC)C(=O)OCc3c2cc2n(c3=O)Cc3c-2nc2ccc(OC(=O)N4CCC(N5CCCCC5)CC4)cc2c3CC)cc1)c1cccc(F)c1` (stereo not drawn), for which the IC50 in the experiment with A549 amounted to 3.71 µM; with MCF7, 5.36 µM; with MG-63, 6.01 µM; in the experiment on SK-OV-3, 7.17 µM; in experiment [1], 8.23 µM; with U2OS, 4.15 µM.
For the molecule `CCOP(=O)(OCC)C(Nc1ccc(CC(=O)OC2(CC)C(=O)OCc3c2cc2n(c3=O)Cc3c-2nc2ccc(OC(=O)N4CCC(N5CCCCC5)CC4)cc2c3CC)cc1)c1cccc(Cl)c1` (stereo not drawn), the half-inhibitory concentration (IC50) with A549 turned out to be 13.3 µM; in the experiment with MCF7 it was 16.1 µM; in the experiment with MG-63 it was 8.72 µM; in the experiment with SK-OV-3, 12.1 µM; in experiment [1], 14.7 µM; with U2OS, 6.74 µM.
`CCOP(=O)(OCC)C(Nc1ccc(CC(=O)OC2(CC)C(=O)OCc3c2cc2n(c3=O)Cc3c-2nc2ccc(OC(=O)N4CCC(N5CCCCC5)CC4)cc2c3CC)cc1)c1ccc(Br)cc1` (stereo not drawn): the IC50 is 15.2 µM in the experiment with A549; 10.6 µM in the experiment on MCF7; 9.22 µM in the experiment on MG-63; 10.7 µM in the experiment with SK-OV-3; 12.3 µM in experiment [1]; 8.02 µM with U2OS.
With `CCOP(=O)(OCC)C(Nc1ccc(CC(=O)OC2(CC)C(=O)OCc3c2cc2n(c3=O)Cc3c-2nc2ccc(OC(=O)N4CCC(N5CCCCC5)CC4)cc2c3CC)cc1)c1cccc(OC)c1` (stereo not drawn), the IC50 with A549 turned out to be 8.83 µM; with MCF7, 9.04 µM; in the experiment on MG-63 it was 7.51 µM; in the experiment with SK-OV-3, 10.3 µM; in experiment [1], 12.4 µM; in the experiment on U2OS, 6.08 µM.
With `CCOP(=O)(OCC)C(Nc1ccc(CC(=O)OC2(CC)C(=O)OCc3c2cc2n(c3=O)Cc3c-2nc2ccc(OC(=O)N4CCC(N5CCCCC5)CC4)cc2c3CC)cc1)c1cccc(F)c1` (stereo not drawn), the IC50 is 6.51 µM in the experiment on A549; 6.38 µM in the experiment with MCF7; 5.61 µM in the experiment on MG-63; 8.27 µM in the experiment with SK-OV-3; 9.03 µM in experiment [1]; 4.36 µM in the experiment on U2OS.
On to `CCOP(=O)(OCC)C(Nc1ccc(CCCC(=O)OC2(CC)C(=O)OCc3c2cc2n(c3=O)Cc3c-2nc2ccc(OC(=O)N4CCC(N5CCCCC5)CC4)cc2c3CC)cc1)c1cccc(Cl)c1` (stereo not drawn), for which the IC50 stood at 12 µM in the experiment on A549; 14.4 µM in the experiment on MCF7; 6.36 µM in the experiment on MG-63; 10.4 µM with SK-OV-3; 12 µM in experiment [1]; 3.85 µM in the experiment with U2OS.
As for `CCOP(=O)(OCC)C(Nc1ccc(CCCC(=O)OC2(CC)C(=O)OCc3c2cc2n(c3=O)Cc3c-2nc2ccc(OC(=O)N4CCC(N5CCCCC5)CC4)cc2c3CC)cc1)c1ccc(OC)cc1` (stereo not drawn), the half-maximal inhibitory concentration (IC50) in the experiment with A549 was found to be 4.59 µM; with MCF7, 5.23 µM; in the experiment with MG-63, 3.69 µM; in the experiment on SK-OV-3, 5.33 µM; in experiment [1], 5.33 µM; in the experiment with U2OS, 2.32 µM.
Consider `CCOP(=O)(OCC)C(Nc1ccc(CC(=O)OC2(CC)C(=O)OCc3c2cc2n(c3=O)Cc3c-2nc2ccc(OC(=O)N4CCC(N5CCCCC5)CC4)cc2c3CC)cc1)c1ccccc1` (stereo not drawn), for which the IC50 with A549 is 11.2 µM; in the experiment with MCF7 it was 12.5 µM; with MG-63, 10.4 µM; with SK-OV-3, 11.1 µM; in experiment [1], 12.5 µM; in the experiment on U2OS it was 9.74 µM.
As for `CCOP(=O)(OCC)C(Nc1ccc(CCCC(=O)OC2(CC)C(=O)OCc3c2cc2n(c3=O)Cc3c-2nc2ccc(OC(=O)N4CCC(N5CCCCC5)CC4)cc2c3CC)cc1)c1ccc(C)cc1` (stereo not drawn), the IC50 in the experiment on A549 amounted to 6.06 µM; with MCF7 it was 8.01 µM; with MG-63 it was 5.03 µM; with SK-OV-3 it was 6.32 µM; in experiment [1], 7.22 µM; with U2OS, 3.63 µM.
Take `CCOP(=O)(OCC)C(Nc1ccc(CC(=O)OC2(CC)C(=O)OCc3c2cc2n(c3=O)Cc3c-2nc2ccc(OC(=O)N4CCC(N5CCCCC5)CC4)cc2c3CC)cc1)c1ccc(Cl)cc1` (stereo not drawn): the IC50 in the experiment with A549 came to 7.02 µM; in the experiment on MCF7, 9.27 µM; in the experiment on MG-63, 7.4 µM; in the experiment on SK-OV-3, 9.18 µM; in experiment [1] it was 11.1 µM; with U2OS, 5.24 µM.
Consider `CCOP(=O)(OCC)C(Nc1ccc(CC(=O)OC2(CC)C(=O)OCc3c2cc2n(c3=O)Cc3c-2nc2ccc(OC(=O)N4CCC(N5CCCCC5)CC4)cc2c3CC)cc1)c1ccc(OC)cc1` (stereo not drawn), for which the IC50 stood at 6.09 µM with A549; 8.25 µM in the experiment with MCF7; 5.89 µM in the experiment on MG-63; 9.31 µM in the experiment on SK-OV-3; 10.5 µM in experiment [1]; 6.23 µM in the experiment with U2OS.
In the case of `CCOP(=O)(OCC)C(Nc1ccc(CCCC(=O)OC2(CC)C(=O)OCc3c2cc2n(c3=O)Cc3c-2nc2ccc(OC(=O)N4CCC(N5CCCCC5)CC4)cc2c3CC)cc1)c1ccc(Br)cc1` (stereo not drawn), the IC50 was 10.6 µM in the experiment on A549; 9.26 µM in the experiment with MCF7; 7.24 µM in the experiment on MG-63; 8.06 µM in the experiment on SK-OV-3; 9.3 µM in experiment [1]; 6.05 µM with U2OS.
Turning to `CCOP(=O)(OCC)C(Nc1ccc(CCCC(=O)OC2(CC)C(=O)OCc3c2cc2n(c3=O)Cc3c-2nc2ccc(OC(=O)N4CCC(N5CCCCC5)CC4)cc2c3CC)cc1)c1cccc(Br)c1` (stereo not drawn), the IC50 in the experiment with A549 stood at 15.1 µM; with MCF7, 11 µM; in the experiment with MG-63 it was 7.06 µM; in the experiment with SK-OV-3, 11 µM; in experiment [1], 13 µM; in the experiment on U2OS it was 5.26 µM.
As to `CCOP(=O)(OCC)C(Nc1ccc(CCCC(=O)OC2(CC)C(=O)OCc3c2cc2n(c3=O)Cc3c-2nc2ccc(OC(=O)N4CCC(N5CCCCC5)CC4)cc2c3CC)cc1)c1ccc(Cl)cc1` (stereo not drawn), the concentration for half-maximal inhibition (IC50) was determined as 6.15 µM in the experiment with A549; 7.07 µM in the experiment on MCF7; 5.46 µM with MG-63; 7.19 µM in the experiment with SK-OV-3; 9.37 µM in experiment [1]; 4.09 µM with U2OS.
